Data as given in ChEMBL document CHEMBL1125457, “Inhibitors of acyl-CoA:cholesterol acyltransferase. 1. Identification and structure-activity relationships of a novel series of fatty acid anilide hypocholesterolemic agents” (J Med Chem, 1992).

Columns and labels:
[1] = species: Rattus norvegicus; assay: Percent change in high density lipoprotein (HDL-cholesterol in cholesterol-fed rats.; format: functional
Summary of the method: (§1)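 Rats fed ad libitum for 1 week on a diet with peanut oil (5.5%), cholesterol (1.5%) and cholic acid (0.3%), with compound mixed in at 0.05% of the diet. Sacrificed in the fed state. Plasma total and/or HDL cholesterol measured as percent change versus cholesterol-fed controls. Significance by ANOVA followed by Fisher's multiple range test, p < 0.05.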

[2] = target: T1, O-acyltransferase (Oryctolagus cuniculus, UniProt G1SFD9); assay: In vitro inhibition of acyl coenzyme A:cholesterol acyltransferase, in intestinal microsomes isolated from cholesterol-fed rabbits; design: species or system Intestine
Summary of the method: (§2)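 Rabbit intestinal mucosa scraped, washed, homogenized in phosphate/KCl/EDTA/sucrose buffer; microsomes pelleted at 100000g and stored at -70 °C. Microsomes (0.3 mg protein) with BSA (0.5 mg) and inhibitor in DMSO/Tween-20 preincubated 5 min at 37 °C. [1-14C]oleoyl-CoA (10 nmol, 0.05 μCi) then added for 5 min. Cholesteryl oleate extracted, separated by TLC and counted by scintillation. Four dilutions per compound, in triplicate.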

[3] = species: Rattus norvegicus; assay: Percent change in total cholesterol (TC) in cholic acid (0.3%) -cholesterol (1.5%) -peanut oil(5.5%) -fed rats.; format: functional; summary of the method: as §1
[4] = target: T1, O-acyltransferase; assay: Tested in vitro to inhibit Acyl coenzyme A:cholesterol acyltransferase in intestinal microsomes isolated from cholesterol-fed rabbits.; design: species or system Intestine; summary of the method: as §2

T1 sequence (G1SFD9 1-524): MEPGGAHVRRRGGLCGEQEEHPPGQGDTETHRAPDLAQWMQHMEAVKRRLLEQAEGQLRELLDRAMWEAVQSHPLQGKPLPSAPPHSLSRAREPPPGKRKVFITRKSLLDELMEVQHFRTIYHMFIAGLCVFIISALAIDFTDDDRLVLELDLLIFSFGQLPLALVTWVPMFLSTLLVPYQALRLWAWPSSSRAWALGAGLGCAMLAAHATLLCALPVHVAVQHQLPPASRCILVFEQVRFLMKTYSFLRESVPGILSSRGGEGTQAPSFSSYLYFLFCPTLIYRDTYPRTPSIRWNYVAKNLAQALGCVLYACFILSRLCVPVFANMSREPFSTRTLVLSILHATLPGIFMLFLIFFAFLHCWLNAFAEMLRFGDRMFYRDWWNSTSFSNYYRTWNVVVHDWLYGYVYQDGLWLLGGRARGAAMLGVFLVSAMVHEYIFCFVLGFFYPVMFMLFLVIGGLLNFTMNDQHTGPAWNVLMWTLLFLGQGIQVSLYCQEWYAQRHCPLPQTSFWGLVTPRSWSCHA

Row | SMILES | Change [1] [%] | IC50 [2] [µM] | Change [3] [%] | IC50 [4] [µM]
1 | CCCCCCCCCCCCC1(C(=O)Nc2c(OC)cc(OC)cc2OC)CC1 | 27 | 0.058 | -40 | –
2 | CCCCCCCCCCC(C)(C)C(=O)Nc1c(C(C)C)cccc1C(C)C | – | 0.21 | – | –
3 | CCCCCCCCCCCCCCC1(C(=O)Nc2c(OC)cc(OC)cc2OC)CC1 | 16 | 0.049 | -43 | –
4 | CCCCCCCCCCC(C)(C)C(=O)Nc1c(C)cccc1OCC | – | 0.18 | – | –
5 | CCCCCCCCCCC(C)(C)C(=O)Nc1ccc(C)c(C)c1 | – | 1.66 | – | –
6 | CCCCCCCCCCC(C)(C)C(=O)Nc1c(C)cccc1OC | – | 0.21 | – | –
7 | CCCCCCCC/C=C/CCCCCCCC(=O)Nc1cccc2c1CCCC2 | – | 0.35 | – | –
8 | CCCCCCCCCCC(C)(C)C(=O)Nc1c(O)cc(OC)cc1OC | – | 0.59 | – | –
9 | CCCCCCCCCCC1(C(=O)Nc2c(OC)cc(OC)cc2OC)CCCC1 | 45 | 0.032 | -67 | –
10 | CCCCCCCC/C=C/CCCCCCC(C)(C)C(=O)Nc1c(OC)cc(OC)cc1OC | – | 0.044 | -60 | –
11 | CCCCCCCCCCC(C)(C)C(=O)Nc1c(OC)cc(OC)cc1OCCCCCCC | – | 0.14 | – | –
12 | CCCCCCCC/C=C/CCCCCCCC(=O)Nc1cc(C(=O)OC)c(OC)cc1OC | – | 1.1 | – | –
13 | CCCCCCCC/C=C/CCCCCCCC(=O)Nc1ccccc1C(C)C | – | 0.6 | – | –
14 | CCCCCCCCCCC(C)(C)C(=O)Nc1c(C)cccc1Cl | – | 0.75 | – | –
15 | CCCCCCCCCCCCCCCC(=O)Nc1c(OC)cc(OC)cc1OC | – | 0.054 | -38 | –
16 | CCCCCCCC/C=C/CCCCCCCC(=O)Nc1c(Cl)cc(Cl)cc1Cl | – | 0.03 | -44 | –
17 | CCCCCCCC/C=C/CCCCCCCC(=O)Nc1cc(OC)c(OC)cc1OC | – | 1.1 | – | –
18 | CCCCCCCCCCC(C)(C)C(=O)Nc1cc(C(=O)OC)ccc1OC | – | 0.13 | – | –
19 | CCCCCCCCCCC(CC)(CC)C(=O)Nc1c(OC)cc(OC)cc1OC | – | 0.097 | – | –
20 | CCCCCCCCCCCCC(CC)C(=O)Nc1c(OC)cc(OC)cc1OC (configuration not stated) | – | 0.052 | -11 | –
21 | CCCCCCCC/C=C/CCCCCCCC(=O)Nc1c(O)cc(OC)cc1OC | – | 0.15 | – | –
22 | CCCCCCCCCCCCCCC(=O)Nc1c(OC)cc(OC)cc1OC | – | 0.065 | – | –
23 | CCCCCCCCCCCCCC(=O)Nc1c(OC)cc(OC)cc1OC | – | 0.19 | -44 | –
24 | C=C(CCCCCCCCCC)C(=O)Nc1c(OC)cc(OC)cc1OC | – | 0.2 | – | –
25 | CCCCCCCC(C)(C)C(=O)Nc1c(OC)cc(OC)cc1OC | 2 | 0.18 | -13 | –

Row | SMILES | Change [1] [%] | IC50 [2] [µM] | Change [3] [%] | IC50 [4] [µM]
26 | CCCCCCCCCCC(C)(C)C(=O)Nc1c(CC)cccc1CC | – | 0.39 | – | –
27 | CCCCCCCCCCCCC(C)(C)C(=O)Nc1c(OC)cc(OC)cc1OC | 19 | 0.063 | -45 | –
28 | CCCCCCCCCCC1(C(=O)Nc2c(OC)cc(OC)cc2OC)CCCCCC1 | 9 | 0.093 | -42 | –
29 | CCCCCCCC/C=C/CCCCCCCC(=O)Nc1cc(Cl)c(OC)cc1OC | – | 0.52 | -7 | –
30 | CCCCCCCCCC(C)(C)C(=O)Nc1c(OC)cc(OC)cc1OC | 86 | – | -53 | 0.059
31 | CCCCCCCC/C=C/CCCCCCCC(=O)Nc1cc(C(=O)OC)c(C)cc1C | – | 0.06 | -41 | –
32 | CCCCCCCCCCCCCCC(C)(C)C(=O)Nc1c(OC)cc(OC)cc1OC | 26 | 0.044 | -55 | –
33 | CCCCCCCC/C=C/CCCCCCCC(=O)Nc1ccc(C)cc1C(=O)OC | – | 9.2 | – | –
34 | CCCCCCCCCCC(CC)C(=O)Nc1c(OC)cc(OC)cc1OC (configuration not stated) | – | – | – | 0.073
35 | CCCCCCCCCCC(C)(C)C(=O)Nc1c(F)cc(F)cc1F | – | 0.26 | – | –
36 | CCCCCCCCCCC(C)(C)C(=O)Nc1c(C)cc(Br)cc1C | – | 0.41 | – | –
37 | CCCCCCCCC(C)(C)C(=O)Nc1c(OC)cc(OC)cc1OC | 53 | 0.059 | -43 | –
38 | CCCCCCCCCCCCCCCCC(C)(C)C(=O)Nc1c(OC)cc(OC)cc1OC | 13 | 0.087 | -34 | –
39 | CCCCCCCCCCC(C)(C)C(=O)Nc1c(C)cccc1C | – | 1.3 | – | –
40 | CCCCCCCC/C=C/CCCCCCCC(=O)Nc1c(CC)cccc1CC | – | 0.017 | -51 | –
41 | CCCCCCCC/C=C/CCCCCCCC(=O)Nc1ccccc1OC | – | 8 | – | –
42 | CCCCCCCC/C=C/CCCCCCCC(=O)Nc1ccc(F)cc1F | – | 32 | -19 | –
43 | CCCCCCCCCCC(C)(C)C(=O)Nc1c(C)cc(C)cc1C | – | 0.194 | – | –
44 | CCCCCCCC/C=C/CCCCCCCC(=O)Nc1c(C)cc(C)cc1C | – | 0.7 | -27 | –
45 | CCCCCCCC/C=C/CCCCCCCC(=O)Nc1c(C)cccc1C(C)C | – | 0.023 | -45 | –
46 | CCCCCCCCCCCCCCCCCC(=O)Nc1c(OC)cc(OC)cc1OC | 31 | 0.052 | -11 | –
47 | CCCCCCCC/C=C/CCCCCCC(C)C(=O)Nc1c(OC)cc(OC)cc1OC (configuration not stated) | – | 0.036 | -40 | –
48 | CCCCCCCCCCC1(C(=O)Nc2c(OC)cc(OC)cc2OC)CCCCC1 | – | 0.07 | -43 | –
49 | CCCCCCCC/C=C/CCCCCCCC(=O)Nc1ccccc1C(=O)c1ccccc1 | – | > 10 | – | –
50 | CCCCCCCC/C=C\CCCCCCCC(=O)Nc1c(C)cccc1C | – | – | -38 | 0.043

Row | SMILES | Change [1] [%] | IC50 [2] [µM] | Change [3] [%] | IC50 [4] [µM]
51 | CCCCCCCC/C=C/CCCCCCCC(=O)Nc1ccccc1CC | – | 1.2 | – | –
52 | CCCCCCCCCCCCC(C)C(=O)Nc1c(OC)cc(OC)cc1OC (configuration not stated) | – | – | -39 | –
53 | CCCCCCCC/C=C/CCCCCCCC(=O)Nc1ccccc1Cl | – | 75 | – | –
54 | CCCCCCCC/C=C/CCCCCCCC(=O)Nc1cccc(C(=O)OC)c1C | – | > 5 | – | –
55 | CCCCCCCC/C=C/CCCCCCCC(=O)Nc1c(OC)cc(OC)cc1OC | – | – | -38 | 0.051
56 | CCCCCCCC/C=C/CCCCCCCC(=O)Nc1cc(C(=O)OC)ccc1OC | – | 0.43 | – | –
57 | CCCCCCCCCCC(C)(C)C(=O)Nc1c(OC)cc(OC)cc1OCC(=O)OC | – | 2.3 | – | –
58 | CCCCCCCC/C=C/CCCCCCCC(=O)Nc1cccc(C)c1[N+](=O)[O-] | – | 12 | – | –
59 | CCCCCCCCCCC(C)(C)C(=O)Nc1ccc(C)cc1C | – | 0.68 | – | –
60 | CCCCCCCC/C=C/CCCCCCCC(=O)Nc1c(C)cccc1OCC | – | 0.015 | -45 | –
61 | CCCCCCCC/C=C/CCCCCCCC(=O)Nc1c(F)cc(F)cc1F | – | – | 2 | 6.3
62 | CCCCCCCC/C=C/CCCCCCCC(=O)Nc1ccc(OC)cc1OC | – | 3 | – | –
63 | CCCCCCCC/C=C/CCCCCCCC(=O)Nc1ccc(CC(=O)OCC)c(C)c1 | – | 3 | -10 | –
64 | CCCCCCCCCCC1(C(=O)Nc2c(OC)cc(OC)cc2OC)CCC1 | 73 | 0.039 | -57 | –
65 | CCCCCCCCCCC(C)(C)C(=O)Nc1c(OC)cc(OC)cc1OCC(=O)O | – | > 1 | – | –
66 | CCCCCCCC/C=C/CCCCCCCC(=O)Nc1c(C)cccc1OC | – | 0.02 | -30 | –
67 | CCCCCCCCCCC(C)C(=O)Nc1c(OC)cc(OC)cc1OC (configuration not stated) | – | – | – | 0.09
68 | CCCCCCCC/C=C/CCCCCCCC(=O)Nc1ccc(OC)c(OC)c1 | – | – | – | 4.5
69 | CCCCCCCC/C=C/CCCCCCCC(=O)Nc1c(C(C)C)cccc1C(C)C | – | 0.007 | -21 | –
70 | CCCCCCCCCCC(C)(C)C(=O)Nc1c(C)cccc1C(C)C | – | 0.24 | – | –
71 | CCCCCCCCCCC(C)(C)C(=O)Nc1c(OC)cc(OC)cc1OC [CL-976] | 94 | – | – | –
72 | CCCCCCCCCCCCCCC(C)C(=O)Nc1c(OC)cc(OC)cc1OC (configuration not stated) | – | 0.031 | – | –
73 | CCCCCCCC/C=C/CCCCCCCC(=O)Nc1ccccc1-c1ccccc1 | – | 0.91 | – | –
